Data: paper PMC6119551 (Neuropharmacology, 2018)

Legend:
[1] = biological target: 5-HT2A receptors in rat brain tissue (Rattus norvegicus, UniProt P14842); experiment: [3H]M100907 radioligand binding in rat brain tissue
human 5-HT2A receptors [2] = biological target: T1, human 5-HT2A receptors (Homo sapiens, UniProt P28223); experiment: Calcium mobilization, HEK293 cells expressing human 5-HT2A; format: cell-based; conditions: for Fold more potent than NBOMe counterpart in 5-HT2A-mediated calcium mobilization: 2C-C vs 25C-NBOMe, 2C-I vs 25I-NBOMe; for Emax: HEK293, read-out: 5-HT2A Mobilization of Calcium %Emax
T1 sequence (P28223 whole entry): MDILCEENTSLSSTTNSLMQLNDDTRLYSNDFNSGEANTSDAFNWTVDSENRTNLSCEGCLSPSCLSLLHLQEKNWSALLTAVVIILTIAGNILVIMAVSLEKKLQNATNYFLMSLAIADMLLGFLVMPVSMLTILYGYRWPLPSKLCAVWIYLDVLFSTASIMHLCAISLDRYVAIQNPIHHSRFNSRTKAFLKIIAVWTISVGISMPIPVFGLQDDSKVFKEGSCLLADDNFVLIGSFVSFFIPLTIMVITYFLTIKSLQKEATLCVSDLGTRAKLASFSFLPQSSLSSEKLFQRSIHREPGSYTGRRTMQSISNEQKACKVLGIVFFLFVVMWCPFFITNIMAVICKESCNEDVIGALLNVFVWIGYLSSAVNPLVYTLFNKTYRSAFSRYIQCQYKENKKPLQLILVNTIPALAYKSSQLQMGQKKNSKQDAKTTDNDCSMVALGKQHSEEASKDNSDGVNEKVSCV

human 5-HT2C receptors = biological target: T2, human 5-HT2C receptors (Homo sapiens, UniProt P28335); experiment: Calcium mobilization, HEK293 cells expressing human 5-HT2C; format: cell-based; conditions: for Emax: HEK293, read-out: 5-HT2C Mobilization of Calcium % Emax
T2 sequence (P28335 33-458): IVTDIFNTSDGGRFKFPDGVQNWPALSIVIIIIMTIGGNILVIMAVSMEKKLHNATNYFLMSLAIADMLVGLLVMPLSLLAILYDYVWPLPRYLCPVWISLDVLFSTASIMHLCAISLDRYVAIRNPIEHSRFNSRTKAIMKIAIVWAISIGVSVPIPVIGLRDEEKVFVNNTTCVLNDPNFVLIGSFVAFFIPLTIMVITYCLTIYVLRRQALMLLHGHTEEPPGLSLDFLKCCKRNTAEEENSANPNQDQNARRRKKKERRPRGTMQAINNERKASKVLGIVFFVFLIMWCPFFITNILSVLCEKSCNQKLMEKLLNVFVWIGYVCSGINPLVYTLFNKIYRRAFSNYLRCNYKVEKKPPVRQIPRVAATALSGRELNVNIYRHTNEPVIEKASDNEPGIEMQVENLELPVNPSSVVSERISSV

male rats [3] = experiment: Wet dog shakes; format: in vivo, rat; conditions: sc; for Doses significantly increasing summed WDS vs vehicle: Bonferroni p<0.05
How it was run: (§1)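 Male Sprague-Dawley rats (250–300 g) with ≥2 weeks of acclimation, one sc injection per weekly session of saline or one of 4 doses (1.0 mL/kg), N=9/group. Dose ranges were 0.03–1.0, 0.01–0.3 or 0.1–3.0 mg/kg depending on compound. WDS and BMC were counted by a non-blind rater in eight 90-s periods every 15 min and summed. ED50 came from nonlinear regression of score versus log dose on the rising phase.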

male rats [4] = experiment: Back muscle contractions; format: in vivo, rat; conditions: sc; for Doses significantly increasing summed BMC vs vehicle: rats, Bonferroni p<0.05; for Rat BMC ED50: summed BMC over 2 h, rising phase of dose-effect function
How it was run: as §1

male rats [5] = experiment: Body temperature via implanted transponder; format: in vivo, rat; conditions: sc, all doses tested, 15-120 min post-injection
[6] = ref Eshleman et al. (2014); cited from earlier work
5-HT2A receptor [7] = conditions: ref Eshleman et al. (2014); cited from earlier work
5-HT2A receptor [8] = conditions: ref Eshleman et al. (2014); cited from earlier work; remark: listed apart in the source
mice [9] = conditions: sc, ref Halberstadt and Geyer, 2014; cited from earlier work
human 5-HT2A receptors [10] = biological target: T1, human 5-HT2A receptors; conditions: 25C-NBOMe vs 2C-C, 25I-NBOMe vs 2C-I; ref Rickli et al., 2015; cited from earlier work
rats = conditions: cited from earlier work
mice [11] = conditions: ref Gatch et al., 2017; cited from earlier work
male rats [12] = experiment: M100907 antagonism of agonist-induced WDS and BMC; format: in vivo, rat
How it was run: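 Male Sprague-Dawley rats got sc M100907 (0.1 mg/kg in 1:9 DMSO:saline) or its vehicle 30 min before sc agonist or saline, with agonists at fixed doses of 0.03–1.0 mg/kg. Summed WDS and BMC came from eight 90-s observations at 15-min intervals by a non-blind rater. Rats were tested weekly, N=9/group, by Bonferroni comparison with Veh/Veh.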

5-HT2A = conditions: ref Marek and Aghajanian, 1994; cited from earlier work
[13] = 0.1 mg/kg M100907 30 min before 0.03 mg/kg 25C-NBOMe
[14] = 0.1 mg/kg M100907 30 min before 0.1 mg/kg 25I-NBOMe
[15] = 0.1 mg/kg M100907 30 min before 0.3 mg/kg 2C-C
[16] = 0.1 mg/kg M100907 30 min before 1.0 mg/kg 2C-I
[17] = 0.1 mg/kg M100907 30 min before 1.0 mg/kg DOI sc

Chain of 5-HT2A receptors in rat brain tissue (P14842 whole entry): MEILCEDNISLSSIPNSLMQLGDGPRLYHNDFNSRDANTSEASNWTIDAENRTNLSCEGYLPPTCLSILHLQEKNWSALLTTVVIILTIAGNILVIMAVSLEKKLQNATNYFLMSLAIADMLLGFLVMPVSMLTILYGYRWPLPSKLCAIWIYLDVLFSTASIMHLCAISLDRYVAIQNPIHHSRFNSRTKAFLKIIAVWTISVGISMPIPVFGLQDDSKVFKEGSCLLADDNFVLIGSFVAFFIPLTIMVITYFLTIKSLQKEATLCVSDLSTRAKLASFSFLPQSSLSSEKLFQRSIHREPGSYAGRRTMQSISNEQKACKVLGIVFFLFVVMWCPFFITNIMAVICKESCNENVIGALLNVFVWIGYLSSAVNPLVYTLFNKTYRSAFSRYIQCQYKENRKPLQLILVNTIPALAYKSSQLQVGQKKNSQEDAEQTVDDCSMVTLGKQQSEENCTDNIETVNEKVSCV

| SMILES | IC50 [1] | EC50 (human 5-HT2A receptors [2]) | Fold more potent than NBOMe counterpart in 5-HT2A-mediated calcium mobilization (human 5-HT2A receptors [2]) | Emax (human 5-HT2A receptors [2]) | EC50 (human 5-HT2C receptors) | Emax (human 5-HT2C receptors) | Doses significantly increasing summed WDS vs vehicle (male rats [3]; rats) | Doses significantly increasing summed BMC vs vehicle (male rats [4]) | Effect on body temperature (male rats [5]) | Functional activity in the IP assay (5-HT2A receptor [7]) | Functional activity in the [3H]AA assay (5-HT2A receptor [8]) | Rat BMC ED50 (male rats [4]) | ED50 in the head twitch assay (mice [9]) | Fold greater affinity for human 5-HT2A receptors than 2C counterpart (human 5-HT2A receptors [10]) | Effect on locomotor activity (mice [11]) | further results |
| --- | --- | --- | --- | --- | --- | --- | --- | --- | --- | --- | --- | --- | --- | --- | --- | --- |
| COc1cc(CCN)c(OC)cc1Cl [Compound 2C-C, 2-(4-chloro-2,5-dimethoxyphenyl)ethanamine] | 308 ± 21.6 nM | 4.57 ± 0.5 nM | 13 fold | 95% | 77.6 ± 5.5 nM | 29% | Significant stimulation of both behaviors occurred after administration of 0.3, 1.0, and 3.0 mg/kg doses | Significant stimulation of both behaviors occurred after administration of 0.3, 1.0, and 3.0 mg/kg doses | failed to significantly alter body temperature at any dose tested | full agonist | full agonist | – | – | – | – | Substitution for MDMA in drug discrimination [6]: fully substitutes |
| COc1cc(CCN)c(OC)cc1I [Compound 2C-I, 2-(4-iodo-2,5-dimethoxyphenyl)ethanamine] | 125 ± 13 nM | 3.97 ± 0.7 nM | 8 fold | 89% | 47.2 ± 6.7 nM | 28% | Significant stimulation of shaking behavior ocurred after 1.0 and 3.0 mg/kg doses | increases in BMC occurred after 0.3, 1.0, and 3.0 mg/kg doses | failed to alter body temperature at any dose tested | agonist | antagonist | 0.192 ± 0.060 mg/kg | 0.83 mg/kg | – | – | Substitution for prototypical hallucinogens like LSD in drug discrimination [6]: fully substitutes |
| COc1cc(CCNCc2ccccc2OC)c(OC)cc1Cl [Compound 25C-NBOMe, 2-(4-chloro-2,5-dimethoxyphenyl)-N-[(2-methoxyphenyl)methyl]ethanamine] | 8.7 ± 1 nM | 61.7 ± 3.5 nM | – | 104% | 178 ± 25 nM | 60% | Significant stimulation of shaking behavior occured after 0.03 and 0.1 mg/kg doses | stimulation of contractions occured after 0.03, 0.1 and 0.3 mg/kg doses | did not significantly alter body temperature at any dose tested | – | – | – | – | 18 fold | dose-dependently reduced locomotor activity | DOM-appropriate responding (rats; dose of 0.03 mg/kg, ref Gatch and colleagues (2017)): < 20%; Substitution for DOM in drug discrimination (rats; ip, ref Gatch et al., 2017): fully substituted; Substitution for MDMA in drug discrimination (rats; ip, ref Gatch et al., 2017): only partially substituting |
| COc1cc(CCNCc2ccccc2OC)c(OC)cc1I [Compound 25I-NBOMe, 2-(4-iodo-2,5-dimethoxyphenyl)-N-[(2-methoxyphenyl)methyl]ethanamine] | 3.9 ± 0.4 nM | 34.7 ± 4.2 nM | – | 108% | 88.9 ± 11 nM | 70% | Significant increases in shakes occured after the 0.1 and 0.3 mg/kg doses | increases in contractions occurred after the 0.03, 0.1, and 0.3 mg/kg doses | did not significantly alter body temperature at any dose tested | – | – | 0.037 ± 0.011 mg/kg | 0.08 mg/kg | 6 fold | dose-dependently reduced locomotor activity | Fold more potent than 2C counterpart in inducing WDS (male rats [3]; rats, 25C-NBOMe vs 2C-C, 25I-NBOMe vs 2C-I): 10 fold; Rat WDS ED50 (male rats [3]; summed WDS over 2 h, rising phase of dose-effect function): 0.062 ± 0.026 mg/kg; Fold more potent than 2C-I at eliciting head twitch behavior (mice [9]): about 10 fold |
| COc1cccc([C@H](O)C2CCN(CCc3ccc(F)cc3)CC2)c1OC [Compound M100907, (R)-(2,3-dimethoxyphenyl){1-[2-(4-fluorophenyl)ethyl]-4-piperidinyl}methanol] | – | – | – | – | – | – | – | – | – | – | – | – | – | – | – | Effect on BMC induced by 25C-NBOMe (male rats [12]; [13]): significantly decreased; Effect on WDS induced by 25C-NBOMe (male rats [12]; [13]): significantly decreased WDS; Effect on BMC induced by 25I-NBOMe (male rats [12]; [14]): decreased; Effect on WDS induced by 25I-NBOMe (male rats [12]; [14]): decreased WDS; Effect on BMC induced by 2C-C (male rats [12]; [15]): decreased; Effect on WDS induced by 2C-C (male rats [12]; [15]): decreased WDS; Effect on BMC induced by 2C-I (male rats [12]; [16]): decreased; Effect on WDS induced by 2C-I (male rats [12]; [16]): decreased WDS; Effect on BMC induced by DOI (male rats [12]; [17]): significantly decreased shakes and contractions; Effect on WDS induced by DOI (male rats [12]; [17]): significantly decreased shakes and contractions; Selectivity for 5-HT2A over 5-HT2C and other receptor subtypes (5-HT2A): more than 100 fold |
| COc1cc(CC(C)N)c(OC)cc1I (stereo not drawn) [DOI, 1-(4-iodo-2,5-dimethoxyphenyl)propan-2-amine, reference compound] | 56.1 ± 4.9 nM | – | – | 109% | 47.7 ± 3 nM | 50% | significant increases in both behaviors occurring after 0.1, 0.3, and 1.0 mg/kg | significant increases in both behaviors occurring after 0.1, 0.3, and 1.0 mg/kg | no significant effects on body temperature at any dose tested | – | – | – | – | – | – | – |
